Results gathered from unrelated publications.
Protocols differ between the studies behind these lines.
Effect on: metabolic stability

SMILES | host | medium | concentration | pH | half-life [min]
COc1ccc(CNC(=O)c2c(C)nc3cc(C)ccn23)cc1 | rat | liver microsomes | – | – | 19
CCCCN1C(=O)C(COC)NC(=O)C12CCN(Cc1ccc(Oc3ccccc3)cc1)CC2.Cl (stereo not drawn) | rat | liver microsomes | 5 µM | – | 16
CCc1cccc(CC)c1-n1c(C)c(C(=O)N2CCNCC2)cc(-c2nc(-c3ccc(Cl)cc3)cs2)c1=O | rat | liver microsomes | 1 µM | pH 7.4 | > 30
N#Cc1cc(NC(=O)[C@H]2c3ccccc3C(=O)N(CC(F)(F)F)[C@@H]2c2cccnc2)ccc1F | rat | liver microsomes | – | – | > 240
O=C(O)c1ccccc1-c1c2cc(Cl)c(=O)cc-2oc2cc(O)c(Cl)cc12 | male Sprague-Dawley rat | liver microsomes | – | – | 250
O=C(OC(C(F)(F)F)C(F)(F)F)N1Cc2ccc(OCCN3CCOCC3)cc2C1 | rat | liver microsomes | – | – | 17
CCc1cccc(CC)c1-n1c(C)c(C(=O)NC)cc(-c2nc(-c3ccc(Cl)cc3)cs2)c1=O | rat | liver microsomes | 1 µM | pH 7.4 | 1.5
N#Cc1ccc(C[C@@H](NC(=O)Nc2ccc(F)cc2)C(=O)N2CCc3ccc(F)cc32)cc1 | rat | liver microsomes | 10 µM | pH 7.4 | > 15
CC(C)(C)C[C@@H]1N[C@@H](C(=O)N[C@H]2C[C@](C)(O)C2)[C@H](c2cccc(Cl)c2F)[C@]12C(=O)Nc1cc(Cl)ccc12 | rat | liver microsomes | – | – | > 60
O=C(N[C@H](Cc1c[nH]c2ccccc12)C(=O)Nc1ccncc1)c1ccc(-c2cc(F)ccc2F)cc1F | rat | liver microsomes | – | – | 17
CCOc1c(O)cc(Br)c2c1CN1CCc3cc(OCC(F)F)c(O)cc3[C@@H]1C2 | rat | liver S9 | 2 µM | pH 7.4 | 5.71
O=C(OC(C(F)(F)F)C(F)(F)F)N1CCc2ccccc2C1 | rat | liver microsomes | – | – | 12
Cc1ccc2c(c1)nc(CCc1cccc3cccnc13)n2-c1ccccc1 | rat | liver microsomes | 1.5 µM | – | 0.87
O=[N+]([O-])c1ccc(CNc2nc(NCc3cccc(C(F)(F)F)c3)nc3[nH]cnc23)cc1 | rat | liver microsomes | 1 µM | pH 7.4 | 17
O=c1ccc2ccc(O)cc2o1 | rat | liver S9 | 2 µM | pH 7.4 | 6.54
